Reference: publication PMC12398706 (ACS chemical neuroscience, 2025)
Counter-ions that a name gives are not always drawn. Like-named read-outs stand apart in the source and are kept apart here.

Assays:
SERT [1] = biological target: T1, SERT (Homo sapiens, UniProt P31645); format: cell-based
SERT [2] = biological target: T1, SERT; assay: SERT efflux assay; format: cell-based; settings: for SERT efflux, single concentration: 10 μM, normalized to vehicle (0.1% DMSO = 0%) and 100 μM PCA = 100%
Procedure, shortened: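 hSERT-N1-pEYFP transfected (0.1 μg/well) into HEK293T cells (DMEM, 10% FBS) at seeding, 24 h before assay. In HBSS with 2 mM MgCl2, 2 mM CaCl2 and 5 mM HEPES at 37 °C, cells were loaded with 40 nM [3H]5-HT for 20 min, washed, then exposed 20 min to test compound (final 10 μM–1 nM, 0.1% DMSO). After washing and NaOH lysis, retained radioactivity was scintillation-counted. EC50/Span came from three-parameter log(agonist)-response fits.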

serotonin uptake = settings: cited from earlier work
SERT [3] = biological target: T1, SERT; settings: cited from earlier work
NET = NET (Homo sapiens, UniProt P23975); assay: NIMH PDSP radioligand binding, NET; settings: 10 μM; N = 1 in quadruplicate
Procedure, shortened: (§1)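 Outsourced screen run by the NIMH Psychoactive Drug Screening Program across a broad target panel. Test compound at 10 μM; read-out was % inhibition of binding of a radiolabelled ligand specific to each target. Single experiment (N = 1) run in quadruplicate, with the averaged value reported.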

sigma 2 = assay: NIMH PDSP radioligand binding, sigma 2; settings: 10 μM; N = 1 in quadruplicate
Procedure, shortened: as §1

SERT-PG^601,602AA = SERT-PG^601,602AA (Homo sapiens, UniProt P31645, G602A/P601A); assay: SERT pharmacochaperoning assay; format: cell-based; settings: 20 μM, 24 h; normalized to vehicle (0.2% DMSO = 0%) and 20 μM noribogaine = 100%
Procedure, shortened: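 HEK293T cells (DMEM, 10% FBS) were transfected at seeding with the misfolding SERT-PG601,602AA plasmid (0.1 μg/well) and kept overnight at 37 °C, 5% CO2. They were then exposed 24 h to test compound at a final 20 μM (0.2% DMSO) in fresh medium. Four 10-min washes with supplemented HBSS preceded 10-min uptake of 40 nM [3H]5-HT. Cells were washed, lysed in 10 mM NaOH and scintillation-counted.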

adrenergic receptors = assay: NIMH PDSP radioligand binding, adrenergic receptors; settings: 10 μM; N = 1 in quadruplicate
Procedure, shortened: as §1

H1 = H1 (Homo sapiens, UniProt P35367); assay: NIMH PDSP radioligand binding, H1; settings: 10 μM; N = 1 in quadruplicate
Procedure, shortened: as §1

sigma 1 = assay: NIMH PDSP radioligand binding, sigma 1; settings: 10 μM; N = 1 in quadruplicate
Procedure, shortened: as §1

5-HT3 receptors = biological target: T2, 5-HT3 receptors (Homo sapiens, UniProt P46098); assay: NIMH PDSP radioligand binding, 5-HT3; settings: 10 μM; N = 1 in quadruplicate
T2 sequence (P46098 24-478): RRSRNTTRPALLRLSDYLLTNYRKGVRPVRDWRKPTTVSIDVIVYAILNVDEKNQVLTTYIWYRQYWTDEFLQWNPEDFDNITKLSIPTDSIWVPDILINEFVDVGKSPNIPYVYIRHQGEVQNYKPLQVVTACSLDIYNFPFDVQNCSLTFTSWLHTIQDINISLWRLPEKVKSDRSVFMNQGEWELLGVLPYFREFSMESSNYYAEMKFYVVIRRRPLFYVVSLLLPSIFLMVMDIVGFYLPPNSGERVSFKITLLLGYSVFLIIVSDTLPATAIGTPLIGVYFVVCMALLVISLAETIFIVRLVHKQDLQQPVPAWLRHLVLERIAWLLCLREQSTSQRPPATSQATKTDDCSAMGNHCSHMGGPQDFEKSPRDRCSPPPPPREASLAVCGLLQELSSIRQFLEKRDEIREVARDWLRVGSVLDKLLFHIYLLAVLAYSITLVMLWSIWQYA
Procedure, shortened: as §1

SERT [4] = biological target: T1, SERT; settings: cited from earlier work; remark: listed apart in the source
DAT = DAT (Homo sapiens, UniProt Q01959); assay: NIMH PDSP radioligand binding, DAT; settings: 10 μM; N = 1 in quadruplicate
Procedure, shortened: as §1

SERT [5] = biological target: T1, SERT; assay: NIMH PDSP radioligand binding, SERT; settings: 10 μM; N = 1 in quadruplicate
5-HT2B = 5-HT2B (Homo sapiens, UniProt P41595); assay: NIMH PDSP radioligand binding, 5-HT2B; settings: 10 μM; N = 1 in quadruplicate
Procedure, shortened: as §1

SERT [6] = biological target: T1, SERT; settings: cocaine 10 μM; value taken from a previous report; cited from earlier work
[7] = concentration-response, compared to UCD0184

Chain of NET (P23975 whole entry): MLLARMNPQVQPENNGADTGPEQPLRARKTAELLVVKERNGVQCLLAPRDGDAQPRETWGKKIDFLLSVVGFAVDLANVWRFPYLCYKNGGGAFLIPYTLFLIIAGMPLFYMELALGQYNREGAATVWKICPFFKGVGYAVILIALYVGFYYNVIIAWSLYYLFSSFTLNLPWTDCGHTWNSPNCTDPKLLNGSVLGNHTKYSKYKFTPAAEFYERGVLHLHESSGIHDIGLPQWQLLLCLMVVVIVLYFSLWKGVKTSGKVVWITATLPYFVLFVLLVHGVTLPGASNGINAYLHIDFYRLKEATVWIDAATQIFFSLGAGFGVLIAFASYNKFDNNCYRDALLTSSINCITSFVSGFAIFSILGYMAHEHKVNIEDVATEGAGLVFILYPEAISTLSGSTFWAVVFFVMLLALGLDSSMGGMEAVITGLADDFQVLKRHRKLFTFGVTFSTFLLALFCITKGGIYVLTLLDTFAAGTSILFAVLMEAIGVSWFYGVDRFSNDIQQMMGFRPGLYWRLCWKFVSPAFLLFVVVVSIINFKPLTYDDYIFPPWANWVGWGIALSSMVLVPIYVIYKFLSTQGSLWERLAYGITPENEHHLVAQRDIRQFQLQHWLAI
Chain of H1 (P35367 whole entry): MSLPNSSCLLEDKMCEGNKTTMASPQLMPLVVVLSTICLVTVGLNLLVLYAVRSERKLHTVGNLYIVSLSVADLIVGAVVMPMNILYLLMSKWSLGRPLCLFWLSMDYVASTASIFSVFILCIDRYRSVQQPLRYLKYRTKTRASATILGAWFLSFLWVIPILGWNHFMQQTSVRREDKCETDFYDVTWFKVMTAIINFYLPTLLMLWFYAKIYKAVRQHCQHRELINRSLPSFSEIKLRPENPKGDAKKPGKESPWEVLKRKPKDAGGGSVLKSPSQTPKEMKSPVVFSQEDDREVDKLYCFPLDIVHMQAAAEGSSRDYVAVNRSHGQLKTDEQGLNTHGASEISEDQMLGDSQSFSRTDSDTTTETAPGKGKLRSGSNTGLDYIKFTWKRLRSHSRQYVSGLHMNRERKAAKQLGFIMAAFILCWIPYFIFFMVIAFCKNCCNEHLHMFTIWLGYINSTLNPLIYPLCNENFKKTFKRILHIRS
Chain of 5-HT2B (P41595 whole entry, species assumed): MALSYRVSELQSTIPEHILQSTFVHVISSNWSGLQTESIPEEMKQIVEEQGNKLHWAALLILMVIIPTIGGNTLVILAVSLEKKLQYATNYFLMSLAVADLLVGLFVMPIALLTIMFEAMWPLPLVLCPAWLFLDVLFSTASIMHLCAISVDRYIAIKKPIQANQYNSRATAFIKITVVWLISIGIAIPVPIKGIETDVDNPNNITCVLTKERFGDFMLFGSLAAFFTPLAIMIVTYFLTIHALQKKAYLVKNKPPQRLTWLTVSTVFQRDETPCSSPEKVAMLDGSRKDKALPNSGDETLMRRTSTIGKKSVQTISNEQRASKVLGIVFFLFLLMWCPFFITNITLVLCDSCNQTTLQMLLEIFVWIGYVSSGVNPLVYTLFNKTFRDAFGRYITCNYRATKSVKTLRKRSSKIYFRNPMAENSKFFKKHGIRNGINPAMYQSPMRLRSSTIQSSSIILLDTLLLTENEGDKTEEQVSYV
Chain of DAT (Q01959 whole entry, species assumed): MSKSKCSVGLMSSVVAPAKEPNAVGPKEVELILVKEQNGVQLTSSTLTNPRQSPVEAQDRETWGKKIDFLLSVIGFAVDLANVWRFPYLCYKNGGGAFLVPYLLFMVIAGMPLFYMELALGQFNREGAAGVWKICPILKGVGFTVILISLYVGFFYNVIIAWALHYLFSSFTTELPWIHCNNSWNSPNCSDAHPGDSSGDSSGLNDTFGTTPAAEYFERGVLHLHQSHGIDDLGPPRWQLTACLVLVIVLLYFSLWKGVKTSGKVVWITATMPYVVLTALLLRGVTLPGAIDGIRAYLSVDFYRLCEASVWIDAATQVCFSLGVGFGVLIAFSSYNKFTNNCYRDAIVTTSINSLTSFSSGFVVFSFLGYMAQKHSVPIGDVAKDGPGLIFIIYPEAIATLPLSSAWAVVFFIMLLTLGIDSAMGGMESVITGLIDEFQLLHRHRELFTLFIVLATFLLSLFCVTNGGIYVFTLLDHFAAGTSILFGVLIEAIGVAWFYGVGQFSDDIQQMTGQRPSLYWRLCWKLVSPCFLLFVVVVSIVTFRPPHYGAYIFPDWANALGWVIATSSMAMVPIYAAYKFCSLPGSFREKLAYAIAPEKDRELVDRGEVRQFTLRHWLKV

## CN1[C@@H]2C[C@@H](OC(=O)[C@H](CO)c3ccccc3)C[C@H]1[C@@H]1O[C@@H]12 [scopolamine, scopolamine hydrobromide trihydrate, reference compound]
SERT [1]
  SERT inhibition, single concentration: meaningful levels of SERT inhibition

## CN1C2CCC1CC(OC(=O)c1ccccc1)C2 (centres unmarked) [tropacocaine]
SERT [2]; HEK293T
  SERT efflux, single concentration: no effect
Serotonin uptake
  serotonin uptake inhibition activity relative to cocaine (in words): reduced activity relative to cocaine
SERT [3]
  SERT binding affinity relative to cocaine (in words): reduced activity relative to cocaine

## CN1C2C=C(c3c[nH]c4ccccc34)CC1CC2 (centres unmarked) [UCD0184]
NET
  % inhibition of radioligand binding at NET (in words): potent ligands
SERT [2]; HEK293T
  SERT efflux, single concentration: appreciable 5-HT efflux
SERT [2]; SERT-transfected HEK293T cells
  type of serotonin releasing agent (SRA): full or partial: full
SERT [2]; concentration-response, normalized to vehicle 0% and 100 μM PCA 100%
  SERT efflux Span (Emax): 75.1%
SERT [2]; read-out: SERT efflux EC50, concentration-response, HEK293T
  EC50: 582 nM
Sigma 2
  % inhibition of radioligand binding at sigma 2 (in words): potent ligands
SERT-PG^601,602AA
  SERT pharmacochaperoning efficacy compared to noribogaine: did not act as a SERT pharmacochaperone
Adrenergic receptors
  % inhibition of radioligand binding at adrenergic receptors (in words): potent ligands
H1
  % inhibition of radioligand binding at H1 (in words): potent ligands
Sigma 1
  % inhibition of radioligand binding at sigma 1 (in words): potent ligands
5-HT3 receptors
  % inhibition of radioligand binding at 5-HT3 (in words): high affinity
SERT [4]
  selectivity for SERT over DAT: approximately 10 fold
  selectivity for SERT over NET: ~100 fold
SERT [1]
  SERT inhibition Span (Emax): 105%
  SERT inhibition, single concentration: near full inhibition
SERT [1]; read-out: SERT inhibition EC50, concentration-response, HEK293T
  EC50: 1100 nM
DAT
  % inhibition of radioligand binding at DAT (in words): potent ligands
SERT [5]
  % inhibition of radioligand binding at SERT (in words): substantial binding
5-HT2B
  % inhibition of radioligand binding at 5-HT2B (in words): potent ligands

## COC(=O)[C@H]1[C@@H](OC(=O)c2ccccc2)C[C@@H]2CC[C@H]1N2C [cocaine, (−)-cocaine hydrochloride]
SERT [6]
  SERT inhibition, single concentration: ~ 50%

## CN1C2C=C(c3c[nH]c4ccc(F)cc34)CC1CC2 (centres unmarked) [UCD0093]
NET
  % inhibition of radioligand binding at NET (in words): potent ligands
SERT [2]; [7]
  SERT efflux potency and efficacy (in words): minimal effect on SERT efflux
Sigma 2
  % inhibition of radioligand binding at sigma 2 (in words): potent ligands
Adrenergic receptors
  % inhibition of radioligand binding at adrenergic receptors (in words): potent ligands
H1
  % inhibition of radioligand binding at H1 (in words): potent ligands
Sigma 1
  % inhibition of radioligand binding at sigma 1 (in words): potent ligands
5-HT3 receptors
  % inhibition of radioligand binding at 5-HT3 (in words): high affinity
SERT [1]; [7]
  SERT inhibition potency and efficacy (in words): drastically increased SERT inhibition potency
DAT
  % inhibition of radioligand binding at DAT (in words): potent ligands
SERT [5]
  % inhibition of radioligand binding at SERT (in words): substantial binding
5-HT2B
  % inhibition of radioligand binding at 5-HT2B (in words): potent ligands
